Data published in PubChem BioAssay.
Results filed as inconclusive are left out. Active and inactive are the calls of the source.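 Rule for the calls, unless noted: active = growth inhibition above 25% in both replicates, a cutoff set 3 SD above the mean; inconclusive = above 25% in only one replicate; inactive = the rest.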

Columns and labels:
[1] = OD615 S. cerevisiae growth inhibition, permissive medium, pilot counter-assay, permissive growth control for S. cerevisiae lifespan shortening project (AID 705); settings: OD615, 24 h, at 10 µM, hits give high values
Method in brief: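 assay system = Saccharomyces cerevisiae strain carrying genetically modified DeaD replicative-lifespan system | medium = SC raffinose/galactose permissive medium | dosing = 10 µM single dose, 0.25% DMSO | schedule = 24 h compound exposure at 30 °C after 4 h pre-growth | measured by = OD at 615 nm | read-out basis = growth inhibition from lowered OD615 after 24 h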

[2] = Restrictive medium S. cerevisiae growth inhibition, OD615, pilot screen of yeast lifespan reduction project, restrictive growth control (AID 706;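 active = growth inhibition above a set limit, 3 SD over mean compound inhibition, in both replicates, cut at about 43% in these data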;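 note: modified DeaD lifespan yeast strain shifted to restrictive glucose medium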); settings: OD615, 48 h, at 10 µM, hits give high values
Method in brief: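 Buffer or medium: CSMM-D glucose medium. Material: genetically modified Saccharomyces cerevisiae, DeaD replicative lifespan assay strain. Times: 48 h compound exposure at 30 °C. Measured by: optical density at 615 nm.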

[3] = viability gain of MRP-1-high H69AR cells under doxorubicin, pilot screen, MRP-1 activator project, CellTiter-Glo, duplicate (AID 807;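 active = viability increase at or above a cutoff of the median across tested compounds plus 3 SD, cut at about 8.5% in these data, passing the limit was not always enough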;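 note: compound pretreatment 18-22 h then 72 h combined with doxorubicin; 0% = doxorubicin alone and 100% = vehicle without doxorubicin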); settings: H69AR viability with doxorubicin, CellTiter-Glo luminescence; at 10 µM; hits give high values
[4] = growth suppression of beta-catenin knockout HCT116, pilot screen, human colon tumor cells (AID 823;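 active = cell viability at or below a set limit in both duplicate runs, the limit being the all-compound median minus 4 SD, cut at about 23% in these data, passing the limit was not always enough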;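 note: 0% = wells killed by 20 µM Hyamine and 100% = untreated DMSO cell wells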); settings: CellTiter-Glo, 60 h, at 10 µM, hits give low values
[5] = growth suppression of PTEN-deleted HCT116, pilot screen, cell-based, HCT116 clonal line, CellTiter-Glo (AID 824;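 active = viability at or below 27.92% in each of two runs, the all-compound median minus 4 SD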;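 note: 0% = 20 µM Hyamine control and 100% = vehicle cell control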); settings: 60 h, at 10 µM, hits give low values
[6] = inhibitors of the yeast RAM network, pilot screen, dse1pr::URA3 reporter, 5-FOA selection (AID 869;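 active = inhibition over a set limit, the all-compound mean plus 3 SD, in both replicate runs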;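 note: 0% = DMSO wells with no growth and 100% = 10 µM 1-NA-PP1 with full growth; RAM network block rescues cells from 5-FOA so hits raise OD615 growth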); settings: S. cerevisiae dse1pr::URA3 5-FOA growth, OD615, 2 d; at 10 µM; hits give high values; strain carries analog-sensitive mutant Cbk1 kinase
[7] = RAM signaling pathway blockade in yeast – S. cerevisiae, Pdr1DBD-CYC8 efflux-inhibited sensitized strain, primary screen (AID 1298;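 active = RAM network inhibition above 8.4% in each of two replicates, 3 SD over the compound average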;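 note: 0% = DMSO untreated cells without growth and 100% = 10 µM 1-NA-PP1 full growth; higher means more yeast growth rescued from 5-FOA killing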); settings: S. cerevisiae cbk1-as DSE1-URA3 strain, 5-FOA growth OD615, 2 d; at 50 µM; hits give high values

COc1ccc(OC)c2c1sc(=NC(=O)C(C)C)n2C
inactive: growth inhibition [1] -3.95% | growth inhibition [2] 17.4% | viability increase [3] -3.34% | viability [4] 79.2% | viability [5] 74.1% | inhibition [6] 0.575% | RAM network inhibition [7] 3%

CN(CC(=O)NC1CCCc2ccccc21)S(=O)(=O)c1ccc2c(c1)c(=O)n(C)c(=O)n2C (stereo not drawn)
inactive: growth inhibition [1] -9.17% | growth inhibition [2] -10.7% | viability increase [3] -3.54% | viability [4] 95.3% | viability [5] 94% | inhibition [6] 2.24% | RAM network inhibition [7] 1.42%

CCCOC(=O)c1cccc(NC(=O)C(C)(C)C)c1
inactive: growth inhibition [1] -17.4% | growth inhibition [2] -14.3% | viability increase [3] 0.9% | viability [4] 98.7% | viability [5] 98.8% | inhibition [6] -0.725% | RAM network inhibition [7] 1.87%

CSC1=NCCN1C(=O)c1ccc(S(=O)(=O)N2CCOCC2)cc1
inactive: growth inhibition [1] 3.77% | growth inhibition [2] 10.2% | viability increase [3] -1.31% | viability [4] 102% | viability [5] 94.1% | inhibition [6] 0.62% | RAM network inhibition [7] 3.04%

Cc1ccc(Cc2c(C)nc3nc(SCC(=O)NCc4ccco4)nn3c2C)cc1
inactive: growth inhibition [1] 10.4% | growth inhibition [2] 12.9% | viability increase [3] -6.46% | inhibition [6] 0.455% | RAM network inhibition [7] 5.24%
active: viability [4] 13.2% | viability [5] 10.9%

Cc1c(NC(=O)c2ccco2)cccc1-c1nc2cccnc2s1
inactive: growth inhibition [1] 1.62% | growth inhibition [2] -4.21% | viability increase [3] -4.21% | viability [4] 97.4% | viability [5] 95.5% | inhibition [6] 2.2% | RAM network inhibition [7] 5.74%

COCCn1c(CN(C)Cc2ccccc2)nc2c1c(=O)n(C)c(=O)n2C
inactive: growth inhibition [1] -5.71% | growth inhibition [2] 8.7% | viability increase [3] 0.55% | viability [4] 87.8% | viability [5] 91.5% | inhibition [6] 3.04% | RAM network inhibition [7] 1.53%

O=C(Nc1ccccc1)c1ccc(S(=O)(=O)N2CCCCC2)cc1
inactive: growth inhibition [1] 3.41% | growth inhibition [2] -0.37% | viability increase [3] 0.95% | viability [4] 97.8% | viability [5] 82.5% | inhibition [6] 0.395% | RAM network inhibition [7] 2.23%

O=C1C2=C(SCCS2)C(=O)N1CCCO
inactive: growth inhibition [1] -1.38% | growth inhibition [2] -3.45% | viability increase [3] 0.11% | viability [4] 98.9% | viability [5] 97.9% | inhibition [6] -0.095% | RAM network inhibition [7] 3.67%

COC(=O)c1ccccc1NC(=O)c1c(O)c2c([nH]c1=O)CCCC2
inactive: growth inhibition [1] -23.1% | growth inhibition [2] -12.7% | viability increase [3] -5.62% | viability [4] 88.3% | viability [5] 93% | inhibition [6] 1.71% | RAM network inhibition [7] 1.65%

O=C(Nc1c(C(=O)N2CCCC2)cnn1-c1ccccc1)c1cccc(F)c1
inactive: growth inhibition [1] -7.52% | growth inhibition [2] -1.27% | viability increase [3] -0.46% | viability [4] 96.7% | viability [5] 98.9% | inhibition [6] 0.475% | RAM network inhibition [7] 1.02%

O=C(NCCCN1CCc2ccccc2C1)C1CCN(c2nnc(-n3cccc3)s2)CC1
inactive: growth inhibition [1] 2.54% | growth inhibition [2] -1.29% | viability increase [3] -3.55% | viability [4] 82.2% | viability [5] 79.4% | inhibition [6] 2.08% | RAM network inhibition [7] 5.45%

COc1cc2c(C(=O)NCc3ccccn3)cn(C)c(=O)c2cc1OC
inactive: growth inhibition [1] -8.38% | growth inhibition [2] -2.63% | viability increase [3] -1.1% | viability [4] 102% | viability [5] 95.3% | inhibition [6] 1.86% | RAM network inhibition [7] 1.07%

CCNc1nc(NCC)nc(Oc2ccc(OCC)nn2)n1
inactive: growth inhibition [1] -15.2% | growth inhibition [2] -14.6% | viability increase [3] -0.87% | viability [4] 88.1% | viability [5] 92.2% | inhibition [6] 2.82% | RAM network inhibition [7] 4.95%

O=C(C1CCN(S(=O)(=O)c2cccc3cccnc23)CC1)N1CCN(c2ccccc2)CC1
inactive: growth inhibition [1] 1.1% | growth inhibition [2] 16.9% | viability increase [3] -3.27% | viability [4] 87.7% | viability [5] 83.8% | inhibition [6] 1.76% | RAM network inhibition [7] 6.12%

CC(C)CC(=O)Nc1c2c(nn1-c1ccc(F)cc1)CSC2
inactive: growth inhibition [1] -13.9% | growth inhibition [2] -14.5% | viability increase [3] -1.7% | viability [4] 91.1% | viability [5] 90.9% | inhibition [6] 1.46% | RAM network inhibition [7] 5.43%

CCn1c(C2CC(=O)N(c3ccc(C)c(C)c3)C2)nc2ccccc21 (stereo not drawn)
inactive: growth inhibition [1] -6.54% | growth inhibition [2] 1.06% | viability increase [3] -3.09% | viability [4] 86.7% | viability [5] 89.9% | inhibition [6] -0.35% | RAM network inhibition [7] 0.57%

CCC(=O)c1cc2c(cc1NC(=O)c1cccs1)OCCO2
inactive: growth inhibition [1] -5.85% | growth inhibition [2] -7.54% | viability increase [3] -6.83% | viability [4] 69.2% | viability [5] 75.2% | inhibition [6] 1.38% | RAM network inhibition [7] 9.21%

O=C(Nc1ccccc1)N(CCc1ccncc1)C1CCCCC1
inactive: growth inhibition [1] -7% | growth inhibition [2] -2.46% | viability increase [3] -2.85% | viability [4] 97.4% | viability [5] 98.9% | inhibition [6] 1.18% | RAM network inhibition [7] -0.83%

Cn1c(Cn2c(=O)sc3ccccc32)nnc1SCC(=O)NCc1ccc2c(c1)OCO2
inactive: growth inhibition [1] -5.55% | growth inhibition [2] -2.44% | viability increase [3] 0.11% | viability [4] 103% | viability [5] 101% | inhibition [6] 1.07% | RAM network inhibition [7] 4.41%

Cc1cccc(N(C)S(=O)(=O)c2cccc3nsnc23)c1
inactive: growth inhibition [1] -12% | growth inhibition [2] -17.9% | viability increase [3] -4.32% | viability [4] 92.5% | viability [5] 89% | inhibition [6] 0.325% | RAM network inhibition [7] 4.78%

COc1ccc(S(=O)(=O)Cc2ccc(C(=O)NCc3ccco3)o2)cc1
inactive: growth inhibition [1] -3.02% | growth inhibition [2] -11.6% | viability increase [3] -4.28% | viability [4] 104% | viability [5] 97.4% | inhibition [6] 0.88% | RAM network inhibition [7] 0.47%

CCC(CC)C(=O)Nc1cc(C)c2c(=O)oc3ccccc3c2n1
inactive: growth inhibition [1] -17.2% | growth inhibition [2] -12.2% | viability increase [3] -5.01% | viability [4] 62.5% | viability [5] 64.2% | inhibition [6] 2.33% | RAM network inhibition [7] 9.87%

CSCCC1(C(=O)O)NC(c2ccccc2O)C2C(=O)N(C(C)C)C(=O)C21 (stereo not drawn)
inactive: growth inhibition [1] 2.37% | growth inhibition [2] 11.6% | viability increase [3] -1.09% | viability [4] 102% | viability [5] 94.7% | inhibition [6] 0.875% | RAM network inhibition [7] 3.49%
